DAX1 inh-1 = DAX1 (NR0B1) inhibition, primary screen; HEK293T StAR-luciferase reporter, SF-1/DAX-1 repression relief; inhibition, % at 6.8 µM; 370,000 tested, 1.1% active; AID 652010;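 active means inhibition above the mean over all tested compounds plus 3 SD, cut at about 3.6% in these data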;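 further: higher inhibition means more luminescence from relief of DAX-1 repression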
SMARCA2 activ = SMARCA2 function activation, primary screen; AID 652017; MG213 cells, MMTV-luciferase reporter, dexamethasone, overnight; 370,000 tested, 1% active; activation, % at 9.1 µM; in the data active means activation above about 7.8%
GASC-1 inh = human JMJD2C demethylase inhibition; inhibition, % at 2.35 µM; 330,000 tested, 0.069% active; Q9H3R0; GST-JMJD2C(1-420) H3K9me3 demethylation, DELFIA europium; AID 2099;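 active means more than half of a compound's replicate wells show inhibition beyond 50%, single wells judged on their own value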;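 further: signal counts dimethyl H3K9 product captured on neutravidin plate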
Target sequence (Q9H3R0 1-420 limits assumed): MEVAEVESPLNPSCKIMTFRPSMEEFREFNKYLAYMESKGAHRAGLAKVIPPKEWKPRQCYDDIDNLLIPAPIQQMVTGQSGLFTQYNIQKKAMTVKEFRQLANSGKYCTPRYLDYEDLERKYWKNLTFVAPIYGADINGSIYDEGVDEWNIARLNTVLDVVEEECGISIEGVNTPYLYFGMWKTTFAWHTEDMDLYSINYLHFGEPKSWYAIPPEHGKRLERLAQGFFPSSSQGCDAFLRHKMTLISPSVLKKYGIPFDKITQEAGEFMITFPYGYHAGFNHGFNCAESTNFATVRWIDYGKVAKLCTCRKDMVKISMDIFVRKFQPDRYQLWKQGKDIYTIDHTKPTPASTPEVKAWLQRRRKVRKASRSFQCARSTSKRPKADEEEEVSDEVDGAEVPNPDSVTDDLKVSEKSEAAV
NR2E3 ag-1 = activates human NR2E3 receptor; inhibition of corepressor binding, % at 3.98 µM; CHO-S Gal4-NCOR/VP16-NR2E3 two-hybrid, luciferase; 360,000 tested, 0.35% active; Q9Y5X4;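 active means inhibition above the mean of all tested compounds plus 3 SD, cut at about 70% in these data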;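 further: higher means lower luciferase signal from less NR2E3 corepressor binding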
DAX1 inh-2 = NR0B1 (DAX1) inhibition | inhibition, % at 6.75 µM | HEK293 Gal4-DAX1 luciferase reporter, luminescence | 340,000 tested, 0.99% active | P51843;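 active means inhibition above the mean over all tested compounds plus 3 SD, cut at about 4.2% in these data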;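 further: inhibition shows as a rise in luminescence from relieved DAX1 repression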
Target sequence (P51843 207-470 limits assumed): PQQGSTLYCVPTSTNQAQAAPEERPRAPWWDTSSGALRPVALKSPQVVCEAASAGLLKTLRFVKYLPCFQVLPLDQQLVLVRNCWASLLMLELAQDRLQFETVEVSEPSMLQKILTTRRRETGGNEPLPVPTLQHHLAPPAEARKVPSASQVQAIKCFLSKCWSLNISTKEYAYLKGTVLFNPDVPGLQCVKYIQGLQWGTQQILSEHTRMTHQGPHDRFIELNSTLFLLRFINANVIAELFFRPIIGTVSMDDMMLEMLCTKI
NR2E3 ag-2 = agonists of human nuclear receptor NR2E3 | GST-NR2E3/biotin-RetCOR TR-FRET, 1536-well | inhibition of corepressor binding, % at 4.78 µM | 320,000 tested, 0.12% active | Q9Y5X4 | AID 2300;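 active means percent inhibition above the cutoff of mean plus 3 SD of all tested compounds, set per screening campaign, cut at about 20% in these data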
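Material: NR2E3–RetCOR corepressor complex / Incubation: Compound–protein incubation for 5 h at 4 °C / Dosing: compound at 4.8 µM, single dose / Detection: time-resolved FRET / Benchmarks: high control biotin, low control 0.6% DMSO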
SMARCA2 conf = confirmation of SMARCA2 (BRM) function activators; activation, % at 9.1 µM; 3,500 tested, 30% active; MG213 cells, MMTV-luciferase with dexamethasone, luminescence, overnight; MG213 cells expressing E1A, Rb sequestered; DMSO wells 0%, reference activator 100%; AID 652260; shares compounds with SMARCA2 activ;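 active means activation above its plate's cutoff, the mean activation of tested wells plus 3 SD, cut at about 7.9% in these data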
VP16 Luc act = counter-screen for SMARCA2 activators: GAL4-VP16 luciferase reporter activation. activation, % at 9.1 µM. 3,500 tested, 41% active. HEK293 GAL4-VP16 pG5luc reporter, luciferase luminescence; scaled: DMSO wells 0%, SAHA wells 100%. shares compounds with SMARCA2 activ;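 active means activation above the solvent-only control well mean plus 3 SD, averaged across control plates, cut at about 5.2% in these data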
Large screens that a line does not name were inactive (follow-up assays come after a bar, where shown). Compounds with a hit are over-represented: about 3.2% of the library has one in this group of screens.

O=C(CC(Sc1ccc(Br)cc1)C(=O)O)c1ccc(F)cc1 (stereo not drawn)	SMARCA2 activ 8.6 | SMARCA2 conf inactive | VP16 Luc act inactive
COc1ccc(/C=C/c2noc(-c3ccccc3O)n2)cc1	SMARCA2 activ 8.6 | SMARCA2 conf inactive | VP16 Luc act 7.0
COC(=O)c1cc(-c2cccc(C(F)(F)F)c2)c(=O)n2c1CCC2	none (no result: GASC-1 inh, NR2E3 ag-1, DAX1 inh-2, NR2E3 ag-2)
CCCCNC(=O)C1(C(C)=O)CC(C(=O)OCC)=NO1 (stereo not drawn)	none (no result: GASC-1 inh, NR2E3 ag-1, DAX1 inh-2, NR2E3 ag-2)
Cc1cc(N2CCN(Cc3ccc4c(c3)OCO4)CC2)n2nc(C)nc2n1	none (no result: GASC-1 inh, NR2E3 ag-1, DAX1 inh-2, NR2E3 ag-2)
COc1ccc(S(=O)(=O)Nc2cccc(SC)c2)cc1C(=O)N1CCOCC1	SMARCA2 activ 9.6 | SMARCA2 conf inactive | VP16 Luc act inactive
O=C(NC(=O)c1ccc(F)cc1)Nc1nc(-c2cccs2)cc(C(F)(F)F)n1	SMARCA2 activ 8.4 | SMARCA2 conf inactive | VP16 Luc act inactive
CC(=O)Nc1cccc(OCCCNS(=O)(=O)c2ccc(C#N)cc2)c1	none
COC(=O)[C@]12C[C@H](CC(=O)NCCCCc3ccccc3)C(=O)N(Cc3ccco3)C1=C[C@H](C(C)C)O[C@@H]2C1CC1	none (no result: GASC-1 inh, NR2E3 ag-1, DAX1 inh-2, NR2E3 ag-2)
Fc1ccc(-c2cnc(-c3cccs3)o2)cc1	SMARCA2 activ 9.2 | SMARCA2 conf 10 | VP16 Luc act 5.4
O=S1(=O)c2ccc(N3CCSCC3)cc2Oc2ccccc2CN1Cc1cn(Cc2cccc(F)c2)nn1	none (no result: GASC-1 inh, NR2E3 ag-1, DAX1 inh-2, NR2E3 ag-2)
O=C(OCCc1ccccn1)c1cccc([N+](=O)[O-])c1	SMARCA2 activ 8.2 (no result: GASC-1 inh, NR2E3 ag-2) | SMARCA2 conf inactive | VP16 Luc act inactive
CC(C)C[C@@H](CSc1ccc(Br)cc1)N1CCN(C)CCC1=O	SMARCA2 activ 8.2 | SMARCA2 conf 9.0 | VP16 Luc act 9.2
COc1ccc(C(=O)Cc2ccc3c(c2)OCO3)c(O)c1	SMARCA2 activ 8.2 | SMARCA2 conf inactive | VP16 Luc act 8.9
COC(=O)C1CN(Cc2ccc(OC)cc2)CCS(=O)(=O)N1Cc1cn(Cc2ccc(F)cc2)nn1 (stereo not drawn)	none (no result: GASC-1 inh, NR2E3 ag-1, DAX1 inh-2, NR2E3 ag-2)
CCOc1ccc(N2C(=O)CC(SCCN)C2=O)cc1 (stereo not drawn)	SMARCA2 activ 14.3 | SMARCA2 conf 7.8 | VP16 Luc act 9.6
O=C(NCCc1ccccc1)OCc1cn(Cc2ccc(F)cc2)nn1	none (no result: GASC-1 inh, NR2E3 ag-1, DAX1 inh-2, NR2E3 ag-2)
CC(=O)CC[C@@H]1CC[C@]2(CCCN(C(=O)c3ccc4ccccc4n3)C2)O1	none (no result: GASC-1 inh, NR2E3 ag-1, DAX1 inh-2, NR2E3 ag-2)
O=C(O)c1ccc2c(c1)C(=O)/C(=C/c1ccccc1)C2=O	none
O=Cc1ccc2noc(-c3ccc(Cl)cc3)c2c1	SMARCA2 activ 17.4 | SMARCA2 conf 10.7 | VP16 Luc act inactive
CC1(C)Cc2c(c(-c3ccco3)nc3sc4c(NCCCO)ncnc4c23)CO1	SMARCA2 activ 10.0 | SMARCA2 conf 14.9 | VP16 Luc act inactive
c1ccc2c(c1)Cc1cc3ccccc3nc1-2	SMARCA2 activ 8.8 | SMARCA2 conf 12.8 | VP16 Luc act 10.5
C[C@H]1CN([C@@H](C)CO)C(=O)CCCn2cc(nn2)CO[C@@H]1CN(C)C(=O)c1ccc(N2CCN(C)CC2)cc1	SMARCA2 activ 8.2 (no result: GASC-1 inh, DAX1 inh-2, NR2E3 ag-2) | SMARCA2 conf inactive | VP16 Luc act inactive
CC(=O)N1c2ccc(S(=O)(=O)N3CCC(C(=O)N4CCC(C)CC4)CC3)cc2CC1C (stereo not drawn)	none
Cc1ccc(-n2cnc(=O)c3cccnc32)cc1	none
c1ccc(Nc2nc3ccccc3o2)cc1	SMARCA2 activ 13.1 | SMARCA2 conf inactive | VP16 Luc act 8.4
COc1ccc(CN2C/C(=C/c3ccccc3)N3C(=O)C[C@@H](c4ccc5ccccc5c4)N=C23)c(OC)c1	none (no result: GASC-1 inh, NR2E3 ag-1, DAX1 inh-2, NR2E3 ag-2)
O=C(c1cccc([N+](=O)[O-])c1)N(c1ccccn1)c1ccccn1	SMARCA2 activ 8.0 | SMARCA2 conf inactive | VP16 Luc act inactive
COc1ccc(-c2noc(CSc3nc4ccccc4c(=O)n3-c3ccc(C)cc3)n2)cc1	SMARCA2 activ 12.2 | SMARCA2 conf inactive | VP16 Luc act inactive
COC(=O)[C@]12C[C@H](CC(=O)N3CCSCC3)C(=O)N(CCc3ccc(OC)c(OC)c3)C1=C[C@H](C(C)(C)C)O[C@@H]2C	none (no result: GASC-1 inh, NR2E3 ag-1, DAX1 inh-2, NR2E3 ag-2)
O=C(CCc1ccccc1)NNC(=O)Cc1ccc(Cl)cc1	none
COc1ccc(S(=O)(=O)NC(N)=NCCc2ccc(OC)c(OC)c2)cc1	SMARCA2 activ 10.3 (no result: NR2E3 ag-1, DAX1 inh-2) | SMARCA2 conf inactive | VP16 Luc act inactive
CN(C)c1ccc(NC(N)=S)cc1	none
CN(Cc1ccccc1)C(=O)OCc1cn(Cc2cccc(Cl)c2)nn1	none (no result: GASC-1 inh, NR2E3 ag-1, DAX1 inh-2, NR2E3 ag-2)
Cc1noc(/C=C/Nc2ccc(F)cc2F)c1[N+](=O)[O-]	SMARCA2 activ 8.0 | SMARCA2 conf inactive | VP16 Luc act 10
COC(=O)[C@]12C[C@H](CC(=O)NCCC(C)C)C(=O)N(CCc3ccc(OC)c(OC)c3)C1=C[C@H](C1CCCC1)O[C@@H]2C	none (no result: GASC-1 inh, NR2E3 ag-1, DAX1 inh-2, NR2E3 ag-2)
C(=NN1CCCCCC1)c1cccc2ccccc12	none (no result: GASC-1 inh, NR2E3 ag-2)
CCOC(=O)C1=C(C)NC(=O)C(C#N)C1c1ccncc1 (stereo not drawn)	SMARCA2 activ 9.8 | SMARCA2 conf inactive | VP16 Luc act inactive
Cn1cccc1/C=N/N1CCN(Cc2ccccc2)CC1	SMARCA2 activ 16 | SMARCA2 conf inactive | VP16 Luc act inactive
O=C(C1=C(O)C(=O)N(Cc2cccnc2)C1c1cccc(Oc2ccccc2)c1)c1ccco1 (stereo not drawn)	none (no result: NR2E3 ag-2)
O=C(O)CSc1cccc[n+]1[O-]	none
O=C(NC1CCCCN(Cc2cccc(Cl)c2)C1=O)c1ccc(F)cc1 (stereo not drawn)	none (no result: GASC-1 inh, NR2E3 ag-1, DAX1 inh-2, NR2E3 ag-2)
Fc1ccccc1CSc1ncn[nH]1	SMARCA2 activ 9.0 | SMARCA2 conf inactive | VP16 Luc act inactive
COc1cccc(C(=O)NCC(=O)N2CCC3(CC2)NCCc2[nH]cnc23)c1OC	none
COc1ccc(C2=NN(C(=O)c3ccco3)C(c3cccs3)C2)cc1OC (stereo not drawn)	SMARCA2 activ 12 (no result: GASC-1 inh, NR2E3 ag-2) | SMARCA2 conf 18 | VP16 Luc act inactive
CCN1C(=O)/C(=C2/C(=O)N3c4c(cc(OC(C)=O)cc42)C(C)=CC3(C)C)SC1=S	SMARCA2 activ 10 | SMARCA2 conf inactive | VP16 Luc act inactive
Cc1ccc(O)c(NC(=S)NC(=O)/C=C/c2ccco2)c1	none
CCN1C(=O)/C(=C/N2CCc3ccccc3C2)SC1=S	none

Screening data: PubChem, several laboratories
